In ChEMBL document CHEMBL1153311, “Inhibitory activity of prostaglandin E2 production by the synthetic 2'-hydroxychalcone analogues: Synthesis and SAR study” (Bioorg Med Chem Lett, 2009):

What was measured:
RAW264.7 = experiment: Cytotoxicity against mouse RAW264.7 cells assessed as cell viability at 10 uM by MTT assay; assay type: functional; conditions: read-out: Activity
Procedure, shortened: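 RAW 264.7 mouse macrophage-like cells tested with or without LPS; viability read by MTT assay and reported as percent cell […]; values are the mean of three experiments.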

[1] = biological target: T1, Prostaglandin G/H synthase 2 (Mus musculus, UniProt Q05769); experiment: Inhibition of COX2-mediated PGE2 production in LPS-stimulated mouse RAW264.7 cells by enzyme immunoassay
T1 sequence (Q05769 whole entry): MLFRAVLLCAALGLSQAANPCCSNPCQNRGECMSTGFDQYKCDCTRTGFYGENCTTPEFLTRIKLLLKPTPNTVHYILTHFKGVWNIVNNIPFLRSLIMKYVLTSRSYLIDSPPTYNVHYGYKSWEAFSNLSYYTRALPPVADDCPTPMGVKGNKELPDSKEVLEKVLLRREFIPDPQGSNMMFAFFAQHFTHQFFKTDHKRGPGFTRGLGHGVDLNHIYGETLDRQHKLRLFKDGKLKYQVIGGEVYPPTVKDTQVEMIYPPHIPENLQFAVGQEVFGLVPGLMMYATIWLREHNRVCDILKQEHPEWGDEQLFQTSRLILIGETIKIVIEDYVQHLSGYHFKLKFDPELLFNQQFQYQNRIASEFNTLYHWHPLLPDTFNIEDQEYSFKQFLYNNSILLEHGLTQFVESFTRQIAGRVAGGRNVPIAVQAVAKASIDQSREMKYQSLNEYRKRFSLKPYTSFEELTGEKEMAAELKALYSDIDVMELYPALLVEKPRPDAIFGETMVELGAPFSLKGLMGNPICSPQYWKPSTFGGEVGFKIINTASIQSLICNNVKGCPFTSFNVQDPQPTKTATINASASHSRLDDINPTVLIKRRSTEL

[2] = biological target: T2, Prostaglandin G/H synthase 2 (Homo sapiens, UniProt P35354); experiment: Inhibition of COX2
T2 sequence (P35354 whole entry): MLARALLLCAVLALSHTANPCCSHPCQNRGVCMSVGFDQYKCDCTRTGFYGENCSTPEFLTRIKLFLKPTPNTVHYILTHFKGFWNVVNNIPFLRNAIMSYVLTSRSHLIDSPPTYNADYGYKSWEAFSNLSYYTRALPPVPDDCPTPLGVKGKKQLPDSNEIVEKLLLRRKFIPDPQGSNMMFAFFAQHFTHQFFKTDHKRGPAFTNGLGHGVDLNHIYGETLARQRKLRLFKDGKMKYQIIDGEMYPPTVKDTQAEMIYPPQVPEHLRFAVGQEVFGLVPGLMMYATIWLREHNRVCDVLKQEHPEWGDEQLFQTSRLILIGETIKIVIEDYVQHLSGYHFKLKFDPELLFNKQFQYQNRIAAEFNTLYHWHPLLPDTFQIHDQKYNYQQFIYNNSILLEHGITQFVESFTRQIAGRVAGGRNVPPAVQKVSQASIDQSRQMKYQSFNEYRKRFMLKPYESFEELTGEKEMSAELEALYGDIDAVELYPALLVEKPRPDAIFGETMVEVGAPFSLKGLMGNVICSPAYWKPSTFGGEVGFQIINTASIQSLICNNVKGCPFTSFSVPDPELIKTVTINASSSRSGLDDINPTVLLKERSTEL
Procedure, shortened: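 RAW 264.7 mouse macrophage cells were plated at 2 × 10⁵ cells/well and treated with LPS for 24 h to induce COX-2, then washed. Compounds in DMSO were added in fresh medium containing arachidonic acid for 2 h. PGE₂ released into the medium was measured by EIA, and inhibition was expressed as the mean of three experiments.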

| IC50 [1] [µM] | IC50 [2] [nM] | Structure (SMILES) | viability at 10 µM (RAW264.7) [%] |
| --- | --- | --- | --- |
|  |  | COc1ccc(/C=C/C(=O)c2ccccc2O)c(OC)c1 | 107 |
|  |  | O=C(/C=C/c1ccc(Cl)cc1)c1ccccc1O | 141 |
|  |  | COc1ccc(/C=C/C(=O)c2ccccc2O)cc1 | 115 |
| 4.1 |  | O=C(/C=C/c1ccc(OCc2ccccc2)cc1)c1ccccc1O | 99 |
|  |  | CSc1ccc(/C=C/C(=O)c2ccccc2O)cc1 | 85 |
|  |  | O=C(/C=C/c1ccc2c(c1)OCO2)c1ccccc1O | 118 |
|  |  | COc1ccc(/C=C/C(=O)c2ccccc2O)cc1OCc1ccccc1 | 102 |
|  |  | Cc1ccc(/C=C/C(=O)c2ccccc2O)cc1 | 152 |
| 4.6 |  | O=C(/C=C/c1ccc(OCc2ccccc2)c(OCc2ccccc2)c1)c1ccccc1O | 103 |
|  |  | O=C(/C=C/c1ccc(-c2ccccc2)cc1)c1ccccc1O | 135 |
|  |  | O=C(/C=C/c1cccc(Br)c1)c1ccccc1O | 90 |
|  |  | O=C(/C=C/c1ccc(Cl)c(Cl)c1)c1ccccc1O | 155 |
|  |  | O=C(/C=C/c1ccc(OC(F)(F)F)cc1)c1ccccc1O | 87 |
|  |  | COc1ccc(/C=C/C(=O)c2ccccc2O)cc1Br | 159 |
| 3.8 |  | COc1cccc(/C=C/C(=O)c2ccccc2O)c1OC | 93 |
|  | 2700 | CC(=O)c1cc(C(C)=O)c2c(=O)cc(-c3ccccc3)oc2c1 |  |
| 6.2 |  | COc1cc(/C=C/C(=O)c2ccccc2O)cc(OC)c1OC | 65 |
|  |  | O=C(/C=C/c1ccc(Br)cc1)c1ccccc1O | 162 |
|  |  | O=C(/C=C/c1ccccc1)c1ccccc1O [2'-HYDROXYCHALCONE] | 119 |
|  |  | CS(=O)(=O)Nc1ccc([N+](=O)[O-])cc1OC1CCCCC1 [NS-398] | 104 |
| 1.07 |  | COc1c(O)cc(O)c2c(=O)cc(-c3ccccc3)oc12 [WOGONIN] | 111 |
